Values joined by “and” are separate entries in the source; they are usually repeats but may differ in a detail not shown here. Identical values can stand only once. Bounds are passed on as bounds.

The subject of one assay is B16. The assay is described as follows: Inhibition of murine B16 melanoma cell proliferation measured by the MTT assay. It counts as functional, cell-based. The note with it: Mus musculus. An outline of the steps: (§1)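 Murine L1210 leukemia and B16 melanoma cells were grown in RPMI 1640 with 10% fetal calf serum, 2 mM L-glutamine, penicillin/streptomycin and 10 mM HEPES (pH 7.4). Cells were exposed to nine serial drug dilutions in triplicate for about four doubling times (L1210 48 h, B16 96 h), then read by microculture tetrazolium (MTT) assay. IC50 is the concentration halving optical density versus untreated controls, averaged over ≥2 independent experiments.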
A general note: Tetrazolium dyes change colour on reduction, which living cells bring about.

The test system of the next assay is L1210. Nature of the assay: Inhibition of murine L1210 leukemia cell proliferation measured by the MTT assay. Format: functional, cell-based. The note with it: Mus musculus. In a few lines: as §1
For assay [1], the system named is Mus musculus. The assay is described as follows: Long-term survivors among 21 mice infected with P388 leukemia, scored on day 60 at 160-320 mg/kg dose on day 1. It counts as functional. In a few lines:
(§2)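 B6D2F1 mice in groups of 6–7 were inoculated ip on day 0 with 10^6 P388 cells. Dihydrochloride salts were dissolved in water and given iv on day 1 or on days 1, 5 and 9. Doses ranged from a low nontoxic dose to a toxic one. Long-term survivors were counted at day 60.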

Assay [2] deals with Mus musculus. Nature of the assay: Percent median survival time of mice injected with P388 leukemia, at a subcutaneous compound dose of 160-320 mg/kg. Format: functional.
Assay [3] concerns Mus musculus. Nature of the assay: Long-term survivors among 21 mice infected with B16 melanoma, scored on day 90 at 10 mg/kg dose on days 1-9.
The test system of assay [4] is Mus musculus. The assay is described as follows: Percent median survival time of mice injected with P388 leukemia, at a intravenous compound dose of 80 mg/kg.
Assay [5] relates to Mus musculus. Nature of the assay: Percent median survival time of mice injected with B16 melanoma, at a intraperitoneal compound dose of 10 mg/kg.
The subject of assay [6] is Mus musculus. The assay is described as follows: Long-term survivors among 12 mice infected with P388 leukemia, scored on day 60 at 80 mg/kg dose on day 1. Format: functional. In a few lines: as §2
The test system of assay [7] is Mus musculus. The assay is described as follows: Long-term survivors among 12 mice infected with P388 leukemia, scored on day 60 at 80 mg/kg dose on day 1, 5, 9. It counts as functional. In a few lines: as §2
Assay [8] concerns Mus musculus. The assay is described as follows: Long-term survivors among 14 mice infected with B16 melanoma, scored on day 90 at 5 mg/kg dose. Format: functional. In a few lines:
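B6D2F1 mice were inoculated ip on day 0 with B16 tumor brei (1 g tumor in 10 mL 0.9% NaCl). Compounds were given ip daily on days 1–9. Long-term survivors were scored at day 90.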

Assay [9] deals with Mus musculus. Nature of the assay: Percent median survival time of mice injected with B16 melanoma, at a intraperitoneal compound dose of 5 mg/kg.
Assay [10] has as its system Mus musculus. Nature of the assay: Percent median survival time of mice injected with P388 leukemia, at a intravenous compound dose of 80 mg/kg on day1.
Assay [11] deals with Mus musculus. The assay is described as follows: Percent median survival time of mice injected with P388 leukemia, at a intravenous compound dose of 80 mg/kg on day1,5,9.
Assay [12] has as its system Mus musculus. The assay is described as follows: Long-term survivors among 13 mice infected with P388 leukemia, scored on day 60 at 80 mg/kg dose on day 1. It counts as functional. In a few lines:
as §2

For assay [13], the system named is Mus musculus. The assay is described as follows: Percent median survival time of mice injected with P388 leukemia, at a subcutaneous compound dose of 40 mg/kg. Format: functional.
Assay [14] has as its system Mus musculus. Nature of the assay: Long-term survivors among 13 mice infected with B16 melanoma, scored on day 90 at 10 mg/kg dose on days 1-9.
For assay [15], the system named is Mus musculus. Nature of the assay: Long-term survivors among 6 mice infected with P388 leukemia, scored on day 60 at 5 mg/kg dose. Format: functional. In a few lines: as §2
Assay [16] relates to Mus musculus. Nature of the assay: Long-term survivors among 6 mice infected with P388 leukemia, scored on day 60 at 10 mg/kg dose. Format: functional. An outline of the steps: as §2
Assay [17] has as its system Mus musculus. The assay is described as follows: Percent median survival time of mice intraperitoneally injected with P388 leukemia was determined from tested at 10 mg/kg at day1 dose to that of control. It counts as functional. In a few lines: (§3)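 P388 leukemia in B6D2F1 mice (groups of 6–7), 10^6 cells inoculated ip on day 0. Dihydrochloride salts were dissolved in water and given iv on day 1 or on days 1, 5, 9. Three doses were tested, then five if active. %T/C = median survival treated/control × 100, reported at the optimal dose (no toxic death, weight loss <20%), from one or two representative experiments.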

Assay [18] concerns Mus musculus. Nature of the assay: Percent median survival time of mice intraperitoneally injected with P388 leukemia was determined from tested at 5 mg/kg at day1,5,9 dose to that of control. The note with it: route intraperitoneal. Format: functional. In a few lines:
as §3

The test system of assay [19] is Mus musculus. The assay is described as follows: Percent median survival time of mice injected with B16 melanoma, at a intraperitoneal compound dose of 20 mg/kg.
Assay [20] relates to Mus musculus. The assay is described as follows: Long-term survivors among 7 mice infected with B16 melanoma, scored on day 90 at 160 mg/kg dose on day 1. Format: functional.
Assay [21] concerns Mus musculus. The assay is described as follows: Long-term survivors among 7 mice infected with P388 leukemia, scored on day 60 at 160 mg/kg dose on day 1. Format: functional. In a few lines: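 B6D2F1 mice in groups of 6–7 received 10^6 P388 cells ip on day 0. Dihydrochloride salts dissolved in water were injected iv on day 1 or on days 1, 5 and 9, at three doses and then five. Read-outs were % T/C (median survival treated/control × 100) and long-term survivors on day 60, both at the optimal dose (no toxic death, weight loss <20%).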

The test system of assay [22] is Mus musculus. Nature of the assay: Percent median survival time of mice injected with P388 leukemia, at a subcutaneous compound dose of 160 mg/kg. Format: functional.

Regarding `Cc1c2ccnc(C(=O)NCCN(C)C)c2cc2c3cc(OC(=O)CCCC(=O)O)ccc3n(C)c12`, the values for the IC50 with B16 and with L1210 were 14.8 nM and 19.7 nM, respectively. Further, the LTS is 4 with Mus musculus [1] and 2 in the assay with Mus musculus [3]. In addition, the values for the T/C in the assay on Mus musculus [2], in the assay with Mus musculus [4] and in the assay on Mus musculus [5] were more than 590%, more than 582% and 196%, respectively.
Take `Cc1c2ccnc(C(=O)NCCN(C)C)c2cc2c3cc(O)ccc3n(C)c12`: the results for the IC50 in the assay on B16 and in the assay with L1210 were 5.4 nM and 13.1 nM, respectively. For the same compound, the LTS with Mus musculus [6] came out at 0; in the assay with Mus musculus [7], 7; in the assay with Mus musculus [8], 0. The T/C (in general, the result in the treated group divided by that in the control group, in per cent) in the assay on Mus musculus [9] is 174%; with Mus musculus [10], 227%; in the assay with Mus musculus [11], more than 541%.
As to `Cc1c2ccnc(C(=O)NCCN(C)C)c2cc2c3cc(OC(=O)c4cccnc4)ccc3n(C)c12`, the IC50 (usually the concentration needed to halve the response being measured) with B16 was found to be 2.3 nM; with L1210, 74.5 nM. The LTS in the assay on Mus musculus [12] and with Mus musculus [14] was 0 in each case. For the same compound, the T/C with Mus musculus [13] was 199% and 283%; with Mus musculus [5] it was 190%.
For the compound `Cc1c2ccnc(C(=O)NCCN(C)C)c2cc2c3cc(OC(=O)N(C)c4ccccc4)ccc3n(C)c12`, the half-maximal inhibitory concentration (IC50) in the assay on B16 turned out to be 1370 nM; in the assay on L1210 it was 1170 nM. The LTS with Mus musculus [15] and in the assay on Mus musculus [16] was 0 throughout. The figures for the T/C in the assay on Mus musculus [17], in the assay with Mus musculus [18] and in the assay with Mus musculus [19] were 100%, 106% and 101%, respectively.
With `Cc1c2ccnc(C(=O)NCCN(C)C)c2cc2c3cc(OC(=O)CCCCCCC(=O)O)ccc3n(C)c12`, the figures for the IC50 with B16 and in the assay on L1210 were 3.1 nM and 53.2 nM, respectively. The LTS in the assay on Mus musculus [20] and in the assay on Mus musculus [21] was 0 each time. The T/C is 287% in the assay on Mus musculus [22] and more than 645% in the assay with Mus musculus [4].

(Values after ChEMBL document CHEMBL1132144, “Synthesis of 9-O-substituted derivatives of 9-hydroxy-5, 6-dimethyl-6H-pyrido[4,3-b]carbazole-1-carboxylic acid (2-(dimethylamino)ethyl)amide and their 10- and 11-methyl analogues with improved antitumor activity” (J Med Chem, 1999).)
